Measured values from ChEMBL document CHEMBL1157852, “Modulation of doxorubicin activity in cancer cells by conjugation with fatty acyl and terpenyl hydrazones” (Eur J Med Chem, 2010).
Active and inactive are the calls of the source. The rule behind the calls is not given here.

How the values were obtained:
[1] = Cytotoxicity against human 518A2 cells assessed as increase in ROS production at 5 uM after 24 hrs by NBT reduction assay relative to control; type: functional
Procedure, shortened: (§1)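 NBT assay. HL-60 cells (0.5×10⁶/mL) or trypsinised 518A2 cells (5×10⁴/mL) pre-incubated 24 h at 37 °C, then given compound at a final 5 µM for 24 or 72 h. Medium removed; cells incubated with 0.1% NBT for 1 h (HL-60) or 4 h (518A2). Diformazan dissolved in 2 M KOH/DMSO; A630 read against 405 nm. Given as % of untreated controls; double quadruplicates.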

[2] = Cytotoxicity against human 518A2 cells assessed as increase in ROS production at 5 uM after 72 hrs by NBT reduction assay relative to control; type: functional; procedure, shortened: as §1
[3] = Cytotoxicity against human 518A2 cells after 48 hrs by MTT assay; type: functional, cell-based; details: 518A2, 48 h
Procedure, shortened: (§2)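 MTT assay. Cells seeded and cultured 24 h, then exposed to compound for 24, 48 or 72 h. MTT added to a final 0.05% (HL-60, 518A2) or 0.1% (KB-V1, MCF-7) for 2 h. Formazan dissolved in 10% SDS/DMSO with 0.6% acetic acid; absorbance read at 570 nm against 630 nm background. Viability taken relative to untreated controls (100%). IC50 from concentration-response curves, mean ± SD of four independent experiments.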

[4] = system: 518A2; assay: Induction of apoptosis in human 518A2 cells assessed as increase of ratio of Bax to Bcl-2 mRNA expression at 5 uM after 6 to 18 hrs by RT-PCR analysis; type: functional, cell-based
Procedure, shortened: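 518A2 cells exposed to 5 µM compound for 6 h or 18 h. bax and bcl-2 mRNA quantified by real-time PCR, normalised to GAPDH, and expressed as the bax/bcl-2 ratio.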

[5] = system: HL-60; assay: Induction of apoptosis in human HL60 cells assessed as increase of caspase 3 activity at 5 uM after 12 hrs by luminometric assay; type: functional, cell-based
Procedure, shortened: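 HL-60 and 518A2 cells treated with 5 µM compound and sampled at intervals from 1 to 24 h. Lysed in 50 mM Tris-HCl pH 7.4, 150 mM NaCl, 1% Triton X-100 with protease inhibitors for 15 min at 4 °C, spun at 800 g. Protein measured by Bradford. Caspase-3/7, -8 and -9 activities read with luminogenic peptide substrates; reported as relative luminescence.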

[6] = system: HL-60; assay: Induction of apoptosis in human HL60 cells assessed as appearance of intact mitochondria in cytosol at 5 uM after 18 hrs using JC1 dye relative to control; type: functional
Procedure, shortened: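 Mitochondrial membrane potential measured with JC-1. Cells exposed to 5 µM compound for 6 or 18 h, pelleted at 400 g, stained with 0.2× JC-1 at 37 °C for 15 min (HL-60) or 35 min (518A2), washed and resuspended in PBS. Red fluorescence (ex 585/em 590 nm) and green (ex 510/em 527 nm) read; red/green ratio relative to untreated controls (100%). Mean ± SD, four independent experiments.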

[7] = system: MCF7; assay: Ratio of compound IC50 to doxorubicin IC50 for human doxorubicin-resistant MCF7 cells; type: functional
[8] = Cytotoxicity against human doxorubicin-resistant KBV1 cells by MTT assay; type: functional, KB-V1
[9] = Cytotoxicity against human vinblastine-resistant KBV1 cells after 72 hrs by MTT assay; type: functional, cell-based; details: KB-V1, 72 h; procedure, shortened: as §2
[10] = system: HL-60; assay: Induction of apoptosis in human HL60 cells assessed as DNA ladder formation at 5 uM after 24 hrs by agarose gel electrophoresis; type: functional, cell-based
Procedure, shortened: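 HL-60 cells incubated with 5 µM compound for 24 h, then examined for DNA ladder patterns.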

[11] = system: MCF7; assay: Cytotoxicity against human doxorubicin-resistant MCF7 cells by MTT assay; type: functional

**Q.** For `COc1cccc2c1C(=O)c1c(O)c3c(c(O)c1C2=O)C[C@@](O)(/C(CO)=N/NC(=O)CCCCCCCCCCC(=O)O[C@@H]1C[C@H](C)CC[C@H]1C(C)C)C[C@@H]3O[C@H]1C[C@H](N)[C@H](O)[C@H](C)O1.Cl`, which Activity [1] is on record?
**A.** 3.3%

**Q.** What about the Activity [2] of the same molecule?
**A.** 38.3%

**Q.** What about the IC50 [3] of the same molecule?
**A.** 0.16 µM

**Q.** What about the Activity [4] of the same molecule?
**A.** Active

**Q.** What about the Activity [5] of the same molecule?
**A.** Active

**Q.** What about the Activity [6] of the same molecule?
**A.** 23%

**Q.** What about the “Ratio IC50” value [7] of the same molecule?
**A.** 1.6

**Q.** And the Activity [8]?
**A.** 200 nM

**Q.** What about the IC50 [9] of the same molecule?
**A.** 8.8 µM

**Q.** What about the Activity [10] of the same molecule?
**A.** Active

**Q.** And the Activity [11]?
**A.** 55 nM
